Results published in ChEMBL document CHEMBL4270642, “Boronic ester-linked macrocyclic lipopeptides as serine protease inhibitors targeting Escherichia coli type I signal peptidase” (Eur J Med Chem, 2018).
≈ marks a conversion by molar mass, not a printed value.

Tests used:
[1] = biological target: Signal peptidase I (Escherichia coli K-12) (UniProt P00803); assay: Inhibition of Escherichia coli type 1 signal peptidase lepB assessed as residual activity at 2.5 uM preincubated for 10 mins followed by Dabcyl-VGGTATAYGAFSRPGLE-(EDANS)-OH substrate addition measured after 2 hrs by FRET based assay (reference value: 100%)
In short: (§1)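 EcLepB (about 50 nM estimated) preincubated 10 min with compound. Reaction started with Dabcyl/EDANS FRET peptide at 8 µM final (Km 20 µM). Fluorescence followed continuously at 535 nm, 22 °C, for 2 h. Cleavage rates plotted against inhibitor concentration; IC50 from non-linear regression of sigmoidal dose-response curves.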

Klebsiella pneumoniae = assay: Antibacterial activity against Klebsiella pneumoniae ATCC 13883 after 16 to 20 hrs by broth microdilution method; type: functional
In short: (§2)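 Broth microdilution in cation-adjusted Mueller-Hinton II per EUCAST/CLSI; two-fold compound series 64 down to 0.25 µg/mL final. Inoculum from fresh colonies (non-selective agar, 18-24 h, 35 ± 2 °C), adjusted to 0.5 McFarland, diluted to about 5 × 10^5 CFU/mL final. Static incubation 16-20 h at 35 ± 2 °C; MIC read visually as complete growth inhibition against medium-only wells.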

[2] = biological target: Signal peptidase I (Escherichia coli K-12) (UniProt P00803); assay: Inhibition of Escherichia coli type 1 signal peptidase lepB assessed as residual activity at 0.1563 uM preincubated for 10 mins followed by Dabcyl-VGGTATAYGAFSRPGLE-(EDANS)-OH substrate addition measured after 2 hrs by FRET based assay (reference value: 100%); in short: as §1
[3] = biological target: Signal peptidase I (Escherichia coli K-12) (UniProt P00803); assay: Inhibition of Escherichia coli type 1 signal peptidase lepB assessed as residual activity at 0.0391 uM preincubated for 10 mins followed by Dabcyl-VGGTATAYGAFSRPGLE-(EDANS)-OH substrate addition measured after 2 hrs by FRET based assay (reference value: 100%); in short: as §1
Escherichia coli [4] = assay: Antibacterial activity against Escherichia coli ATCC 25922 after 16 to 20 hrs by broth microdilution method; type: functional; in short: as §2
Signal peptidase I = Signal peptidase I (Escherichia coli K-12, UniProt P00803); assay: Inhibition of Escherichia coli type 1 signal peptidase lepB preincubated for 10 mins followed by Dabcyl-VGGTATAYGAFSRPGLE-(EDANS)-OH substrate addition measured after 2 hrs by FRET based assay; in short: as §1
[5] = biological target: Signal peptidase I (Escherichia coli K-12) (UniProt P00803); assay: Inhibition of Escherichia coli type 1 signal peptidase lepB assessed as residual activity at 10 uM preincubated for 10 mins followed by Dabcyl-VGGTATAYGAFSRPGLE-(EDANS)-OH substrate addition measured after 2 hrs by FRET based assay (reference value: 100%); in short: as §1
[6] = Hemolytic activity in human RBC at 100 uM after 45 mins by spectrophotometric method relative to control; type: ADME, cell-based, Erythrocyte; conditions: red blood cells (erythrocytes), read-out: Activity
In short: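 Heparinized human blood; red cells washed three times in Tyrode buffer pH 7.4. Compound at 100 µM final with 1% DMSO and 50% RBC, shaken (250 rpm) 45 min at 37 °C. Cells pelleted (1000 × g, 10 min); supernatant haemoglobin at 540 nm. Percent lysis relative to buffer-only and 2% Triton X-100 controls.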

Pseudomonas aeruginosa [7] = assay: Antibacterial activity against efflux defective Pseudomonas aeruginosa PAO750 after 16 to 20 hrs by broth microdilution method; type: functional; in short: as §2
Escherichia coli [8] = assay: Antibacterial activity against tolC deficient Escherichia coli CH3130 after 16 to 20 hrs by broth microdilution method; type: functional; in short: as §2
[9] = biological target: Signal peptidase I (Escherichia coli K-12) (UniProt P00803); assay: Inhibition of Escherichia coli type 1 signal peptidase lepB assessed as residual activity at 0.0098 uM preincubated for 10 mins followed by Dabcyl-VGGTATAYGAFSRPGLE-(EDANS)-OH substrate addition measured after 2 hrs by FRET based assay (reference value: 100%); in short: as §1
[10] = biological target: Signal peptidase I (Escherichia coli K-12) (UniProt P00803); assay: Inhibition of Escherichia coli type 1 signal peptidase lepB assessed as residual activity at 0.0012 uM preincubated for 10 mins followed by Dabcyl-VGGTATAYGAFSRPGLE-(EDANS)-OH substrate addition measured after 2 hrs by FRET based assay (reference value: 100%); in short: as §1
[11] = biological target: Signal peptidase I (Escherichia coli K-12) (UniProt P00803); assay: Inhibition of Escherichia coli type 1 signal peptidase lepB assessed as residual activity at 0.0049 uM preincubated for 10 mins followed by Dabcyl-VGGTATAYGAFSRPGLE-(EDANS)-OH substrate addition measured after 2 hrs by FRET based assay (reference value: 100%); in short: as §1
Pseudomonas aeruginosa [12] = assay: Antibacterial activity against Pseudomonas aeruginosa PAO1 after 16 to 20 hrs by broth microdilution method; type: functional; in short: as §2
[13] = biological target: Signal peptidase I (Escherichia coli K-12) (UniProt P00803); assay: Inhibition of Escherichia coli type 1 signal peptidase lepB assessed as residual activity at 0.3125 uM preincubated for 10 mins followed by Dabcyl-VGGTATAYGAFSRPGLE-(EDANS)-OH substrate addition measured after 2 hrs by FRET based assay (reference value: 100%); in short: as §1
Escherichia coli [14] = assay: Antibacterial activity against Escherichia coli D22 CGSG 5163 harboring Ips mutant after 16 to 20 hrs by broth microdilution method; type: functional
In short: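 Broth microdilution in cation-adjusted Mueller-Hinton II broth, following EUCAST and CLSI guidelines. Two-fold series at final concentrations 64 down to 0.25 µg/mL, with medium-only and growth controls. Inoculum from fresh colonies (18-24 h, 35 °C ± 2 °C) adjusted to 0.5 McFarland, final ≈5 × 10^5 CFU/mL. Plates incubated unshaken 16-20 h at 35 °C ± 2 °C. MIC read visually as complete inhibition of growth.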

Acinetobacter baumannii = assay: Antibacterial activity against Acinetobacter baumannii ATCC 19606 after 16 to 20 hrs by broth microdilution method; type: functional; conditions: ATCC 19606 = CIP 70.34 = JCM 6841; in short: as §2
Staphylococcus aureus = assay: Antibacterial activity against Staphylococcus aureus ATCC 29213 after 16 to 20 hrs by broth microdilution method; type: functional; in short: as §2
[15] = biological target: Signal peptidase I (Escherichia coli K-12) (UniProt P00803); assay: Inhibition of Escherichia coli type 1 signal peptidase lepB assessed as residual activity at 0.625 uM preincubated for 10 mins followed by Dabcyl-VGGTATAYGAFSRPGLE-(EDANS)-OH substrate addition measured after 2 hrs by FRET based assay (reference value: 100%); in short: as §1
[16] = biological target: Signal peptidase I (Escherichia coli K-12) (UniProt P00803); assay: Inhibition of Escherichia coli type 1 signal peptidase lepB assessed as residual activity at 0.0024 uM preincubated for 10 mins followed by Dabcyl-VGGTATAYGAFSRPGLE-(EDANS)-OH substrate addition measured after 2 hrs by FRET based assay (reference value: 100%); in short: as §1
HepG2 = assay: Cytotoxicity against human HepG2 cells after 72 hrs by FMSA; type: cell-based; conditions: HepG2, 72 h
In short: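 HepG2 (ATCC) grown in EMEM with 10% FBS, pen/strep, 2 mM L-glutamine, used up to 20 passages. Seeded at 1000 cells/well, cultured overnight, then dosed acoustically from DMSO stocks. Eight two-fold dilutions in duplicate from top 64 or 32 µM; 72 h at 37 °C, 5% CO2. Fluorescein diacetate hydrolysis read at ex 485/em 530 nm; IC50 by non-linear regression.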

[17] = biological target: Signal peptidase I (Escherichia coli K-12) (UniProt P00803); assay: Inhibition of Escherichia coli type 1 signal peptidase lepB assessed as residual activity at 1.25 uM preincubated for 10 mins followed by Dabcyl-VGGTATAYGAFSRPGLE-(EDANS)-OH substrate addition measured after 2 hrs by FRET based assay (reference value: 100%); in short: as §1
[18] = biological target: Signal peptidase I (Escherichia coli K-12) (UniProt P00803); assay: Inhibition of Escherichia coli type 1 signal peptidase lepB assessed as residual activity at 5 uM preincubated for 10 mins followed by Dabcyl-VGGTATAYGAFSRPGLE-(EDANS)-OH substrate addition measured after 2 hrs by FRET based assay (reference value: 100%); in short: as §1
[19] = biological target: Signal peptidase I (Escherichia coli K-12) (UniProt P00803); assay: Inhibition of Escherichia coli type 1 signal peptidase lepB assessed as residual activity at 0.0195 uM preincubated for 10 mins followed by Dabcyl-VGGTATAYGAFSRPGLE-(EDANS)-OH substrate addition measured after 2 hrs by FRET based assay (reference value: 100%); in short: as §1
[20] = biological target: Signal peptidase I (Escherichia coli K-12) (UniProt P00803); assay: Inhibition of Escherichia coli type 1 signal peptidase lepB assessed as residual activity at 0.0781 uM preincubated for 10 mins followed by Dabcyl-VGGTATAYGAFSRPGLE-(EDANS)-OH substrate addition measured after 2 hrs by FRET based assay (reference value: 100%); in short: as §1

Chain of Signal peptidase I (Escherichia coli K-12) (P00803 whole entry): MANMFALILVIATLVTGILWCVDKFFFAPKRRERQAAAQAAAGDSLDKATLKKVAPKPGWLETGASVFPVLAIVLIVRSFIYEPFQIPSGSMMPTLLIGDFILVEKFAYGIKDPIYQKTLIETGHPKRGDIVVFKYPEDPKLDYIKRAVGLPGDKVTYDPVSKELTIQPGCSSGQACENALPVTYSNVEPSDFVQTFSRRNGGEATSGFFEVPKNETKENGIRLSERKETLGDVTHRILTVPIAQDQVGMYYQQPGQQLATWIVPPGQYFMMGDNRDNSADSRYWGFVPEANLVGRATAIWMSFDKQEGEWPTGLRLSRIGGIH
Chain of Signal peptidase I (P00803 whole entry): as above

| SMILES | Activity [1] [%] | MIC (Klebsiella pneumoniae) [µg/mL] | Activity [2] [%] | Activity [3] [%] | MIC (Escherichia coli [4]) [µg/mL] | IC50 (Signal peptidase I) [nM] | Activity [5] [%] | hemolysis at 0.75 h, 100 µM [6] [%] | MIC (Pseudomonas aeruginosa [7]) [µg/mL] | MIC (Escherichia coli [8]) [µg/mL] | Activity [9] [%] | Activity [10] [%] | Activity [11] [%] | MIC (Pseudomonas aeruginosa [12]) [µg/mL] | Activity [13] [%] | MIC (Escherichia coli [14]) [µg/mL] | MIC (Acinetobacter baumannii) [µg/mL] | MIC (Staphylococcus aureus) [µg/mL] | Activity [15] [%] | Activity [16] [%] | further results |
| --- | --- | --- | --- | --- | --- | --- | --- | --- | --- | --- | --- | --- | --- | --- | --- | --- | --- | --- | --- | --- | --- |
| CCCCCCc1ccc(-c2nc3cc(C(=O)N[C@@H](CCCN)C(=O)N[C@H](C(=O)N[C@@H](C)C(=O)N[C@H]4Cc5cn(nn5)CCO[C@@H]5C[C@@H]6OB(O[C@@H]6C5)[C@H](C)NC4=O)[C@@H](C)O)ccc3[nH]2)cc1 | 2.8 | 64 (≈ 69.1 µM) | 7.2 | 40.6 | > 64 | 29 | 6.3 | 0.5 | 64 (≈ 69.1 µM) | 16 (≈ 17.3 µM) | 86.3 | 100 | 88.3 | > 64 | 6.8 | 64 (≈ 69.1 µM) | 64 (≈ 69.1 µM) | 4 (≈ 4.32 µM) | 8.6 | 92.8 | IC50 (HepG2): 24400 nM; Activity [17]: 5.4%; Activity [18]: -0.1%; Activity [19]: 63.2%; Activity [20]: 16.5% |
| C[C@@H]1NC(=O)[C@@H](NC(=O)[C@H](C)NC(=O)[C@@H](NC(=O)[C@H](CCCN)NC(=O)c2ccc(=O)n(-c3ccccc3)c2)[C@@H](C)O)Cc2cn(nn2)CCO[C@@H]2C[C@@H]3OB1O[C@@H]3C2 | 42.8 | > 64 | 105 | 91.6 | > 64 | 1660 | 10.4 | 0.04 | > 64 | > 64 | 101 | 84.6 | 97.5 | > 64 | 69.5 | > 64 | > 64 | > 64 | 66.9 | 82.4 | IC50 (HepG2): > 64000 nM; Activity [17]: 62.1%; Activity [18]: 26.8%; Activity [19]: 104%; Activity [20]: 100% |
